# ChEMBL document CHEMBL4011624, “The 1,2,4-Triazolo[4,3-a]pyrazin-3-one as a Versatile Scaffold for the Design of Potent Adenosine Human Receptor Antagonists. Structural Investigations to Target the A2A Receptor Subtype” (J Med Chem, 2017)
# Activity calls are given as the source filed them. The calls are words filed in the database; no cut-off is given here.
# Tests used:
# Adenosine receptor A1 = biological target: T1, Adenosine receptor A1 (Homo sapiens, UniProt P30542); test: Displacement of [3H]CCPA from human adenosine receptor A1 expressed in CHO cell membranes after 3 hrs by microbeta scintillation counting method
# T1 sequence (P30542 whole entry): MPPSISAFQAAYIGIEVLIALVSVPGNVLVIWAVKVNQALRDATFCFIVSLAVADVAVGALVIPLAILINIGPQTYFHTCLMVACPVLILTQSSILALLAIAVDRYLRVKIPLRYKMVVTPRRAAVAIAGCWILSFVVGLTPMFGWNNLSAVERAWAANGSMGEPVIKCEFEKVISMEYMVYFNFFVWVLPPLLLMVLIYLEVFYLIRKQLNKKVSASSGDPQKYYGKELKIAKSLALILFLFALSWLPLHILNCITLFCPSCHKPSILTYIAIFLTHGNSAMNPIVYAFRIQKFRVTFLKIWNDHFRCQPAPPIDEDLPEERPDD
# Adenosine receptor A2a [1] = biological target: T2, Adenosine receptor A2a (Homo sapiens, UniProt P29274); test: Displacement of [3H]NECA from human adenosine receptor A2A expressed in CHO cell membranes after 3 hrs by microbeta scintillation counting method
# T2 sequence (P29274 whole entry): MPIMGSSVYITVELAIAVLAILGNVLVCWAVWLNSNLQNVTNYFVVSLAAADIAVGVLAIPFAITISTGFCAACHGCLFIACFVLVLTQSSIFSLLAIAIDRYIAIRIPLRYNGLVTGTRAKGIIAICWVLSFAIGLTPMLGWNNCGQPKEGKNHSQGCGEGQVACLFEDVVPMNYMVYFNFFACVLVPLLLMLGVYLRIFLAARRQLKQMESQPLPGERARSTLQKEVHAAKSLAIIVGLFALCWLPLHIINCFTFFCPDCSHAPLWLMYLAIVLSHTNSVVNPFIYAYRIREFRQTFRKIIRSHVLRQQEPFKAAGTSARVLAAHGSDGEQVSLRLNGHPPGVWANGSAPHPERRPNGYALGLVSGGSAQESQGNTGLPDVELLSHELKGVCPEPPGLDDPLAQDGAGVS
# Adenosine receptor A3 = biological target: T3, Adenosine receptor A3 (Homo sapiens, UniProt P0DMS8); test: Displacement of [3H]HEMADO from human adenosine receptor A3 expressed in CHO cell membranes after 3 hrs by microbeta scintillation counting method
# T3 sequence (P0DMS8 whole entry): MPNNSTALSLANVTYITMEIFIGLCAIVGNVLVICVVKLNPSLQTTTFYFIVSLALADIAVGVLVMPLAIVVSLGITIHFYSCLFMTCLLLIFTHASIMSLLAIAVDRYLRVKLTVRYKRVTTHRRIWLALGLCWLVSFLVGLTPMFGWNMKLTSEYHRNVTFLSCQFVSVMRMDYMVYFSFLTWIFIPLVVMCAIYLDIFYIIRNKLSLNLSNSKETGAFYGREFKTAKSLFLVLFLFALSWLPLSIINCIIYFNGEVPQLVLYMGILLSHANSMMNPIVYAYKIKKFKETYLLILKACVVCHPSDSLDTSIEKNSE
# Adenosine receptor A2b = biological target: T4, Adenosine receptor A2b (Homo sapiens, UniProt P29275); test: Antagonist activity at human adenosine receptor A2B expressed in CHO cell membranes assessed as inhibition of NECA-induced increase of cAMP accumulation preincubated for 10 mins followed by NECA addition measured after 10 mins by GloSensor cAMP assay; type: functional, cell-based
# T4 sequence (P29275 whole entry): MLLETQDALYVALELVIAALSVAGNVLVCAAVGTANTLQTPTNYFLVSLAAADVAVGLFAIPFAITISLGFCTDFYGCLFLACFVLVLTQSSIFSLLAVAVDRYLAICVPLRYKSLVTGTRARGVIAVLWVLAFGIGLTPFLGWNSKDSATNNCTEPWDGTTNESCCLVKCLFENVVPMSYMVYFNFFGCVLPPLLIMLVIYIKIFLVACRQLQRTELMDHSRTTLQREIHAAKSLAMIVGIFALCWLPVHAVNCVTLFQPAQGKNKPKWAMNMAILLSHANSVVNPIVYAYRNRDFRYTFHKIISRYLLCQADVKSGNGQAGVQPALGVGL
# In short: (§1)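 Receptors stably transfected in CHO cells. Antagonism read as inhibition of the NECA-stimulated rise in cAMP levels. IC50 values were derived from dose-response curves.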
# Adenosine receptor A2a [2] = biological target: T2, Adenosine receptor A2a; test: Antagonist activity at human adenosine receptor A2A expressed in CHO cell membranes assessed as inhibition of NECA-induced increase of cAMP accumulation preincubated for 10 mins followed by NECA addition measured after 10 mins by GloSensor cAMP assay; type: functional, cell-based; in short: as §1
# SH-SY5Y [3] = test: Neuroprotective activity against MPP+-induced toxicity in human SH-SY5Y cells assessed as increase in cell viability at 15 nM pretreated for 1 hr followed by MPP+ addition measured after 24 hrs by Celltiter-Glo luminescent assay; type: functional, cell-based
# In short: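 SH-SY5Y human neuroblastoma cells were exposed to MPP+ at 1.5 mM for 24 h, with test agent present, and cell viability was then measured. The MPP+ level was chosen from a pilot range of 50 μM to 3 mM over 24 h.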
# SH-SY5Y [4] = test: Cytotoxicity against human SH-SY5Y cells assessed as increase in cell viability at 0.5 to 30 nM after 24 hrs by Celltiter-Glo luminescent assay; type: cell-based; details: 0.03 µM
# SH-SY5Y [5] = test: Neuroprotective activity against MPP+-induced toxicity in human SH-SY5Y cells assessed as increase in cell viability at 15 nM pretreated for 1 hr followed by MPP+ addition measured after 24 hrs in the presence of human adenosine receptor A2A agonist CGS21680 by Celltiter-Glo luminescent assay; type: functional, cell-based
# In short: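 SH-SY5Y cells were given MPP+ (1.5 mM, 24 h) plus test agent at 15 nM, together with the A2A agonist CGS21680 at 10 to 100 nM, and cell viability was then measured.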
SMILES,Ki (Adenosine receptor A1) [nM],Ki (Adenosine receptor A2a [1]) [nM],Ki (Adenosine receptor A3) [nM],IC50 (Adenosine receptor A2b) [µM],IC50 (Adenosine receptor A2a [2]) [nM],Activity (SH-SY5Y [3]),Activity (SH-SY5Y [4]),Activity (SH-SY5Y [5])
Nc1nc(-c2ccccc2)cn2c(=O)n(-c3ccccc3)nc12,13,10,11,> 30,,,,
COc1ccc(-n2nc3c(N)nc(-c4ccccc4)cn3c2=O)cc1,20,78,117,> 30,,,,
Nc1nc(-c2ccc(O)cc2)cn2c(=O)n(-c3ccccc3)nc12,45,45,53,> 30,,,,
COc1cccc(-c2cn3c(=O)n(-c4ccccc4)nc3c(=O)[nH]2)c1,> 30000,> 30000,> 30000,> 30,,,,
COc1ccc(-n2nc3c(N)nc(C)cn3c2=O)cc1,1740,1040,255,> 30,,,,
C#CCOc1cccc(-c2cn3c(=O)n(-c4ccccc4)nc3c(N)n2)c1,45,5.1,67,> 30,,,,
CCCOc1ccc(-c2cn3c(=O)n(-c4ccccc4)nc3c(N)n2)cc1,> 30000,,> 30000,> 30,,,,
O=c1[nH]c(-c2ccccc2)cn2c(=O)n(-c3ccccc3O)nc12,1480,> 30000,21600,> 30,,,,
COc1ccc(-c2cn3c(=O)n(-c4ccccc4)nc3c(=O)[nH]2)cc1,> 30000,> 30000,> 30000,> 30,,,,
Cc1ccc(-c2cn3c(=O)n(-c4ccccc4)nc3c(N)n2)cc1,> 30000,> 30000,> 30000,> 30,,,,
Nc1nc(-c2ccc(OCC3CCC3)cc2)cn2c(=O)n(-c3ccccc3)nc12,> 30000,> 30000,> 30000,> 30,,,,
O=c1[nH]c(-c2ccc(O)cc2)cn2c(=O)n(-c3ccccc3)nc12,616,> 30000,207,> 30,,,,
Cc1cn2c(=O)n(-c3ccc(O)cc3)nc2c(N)n1,1000,1320,5160,> 30,,,,
C#CCOc1ccc(-c2cn3c(=O)n(-c4ccccc4)nc3c(N)n2)cc1,> 30000,10.6,> 30000,> 30,,,,
Nc1nc(-c2cccc(O)c2)cn2c(=O)n(-c3ccccc3)nc12,14,3.5,134,> 30,,,,
COc1ccccc1-n1nc2c(N)nc(-c3ccccc3)cn2c1=O,247,309,392,> 30,,,,
Cc1cn2c(=O)n(-c3ccccc3)nc2c(N)n1,67,485,4370,> 30,,,,
Nc1nc(-c2ccc(OCc3ccccc3)cc2)cn2c(=O)n(-c3ccccc3)nc12,3700,708,> 30000,> 30,,,,
COc1ccc(-n2nc3c(=O)[nH]c(C)cn3c2=O)cc1,> 30000,> 30000,50,> 30,,,,

SMILES,Ki (Adenosine receptor A1) [nM],Ki (Adenosine receptor A2a [1]) [nM],Ki (Adenosine receptor A3) [nM],IC50 (Adenosine receptor A2b) [µM],IC50 (Adenosine receptor A2a [2]) [nM],Activity (SH-SY5Y [3]),Activity (SH-SY5Y [4]),Activity (SH-SY5Y [5])
CC(C)Oc1ccc(-c2cn3c(=O)n(-c4ccccc4)nc3c(N)n2)cc1,> 30000,7.4,> 30000,> 30,,,,
O=c1[nH]c(-c2cccc(O)c2)cn2c(=O)n(-c3ccccc3)nc12,698,4070,1050,> 30,,,,
Nc1nc(-c2ccc(OCC3CC3)cc2)cn2c(=O)n(-c3ccccc3)nc12,> 30000,> 30000,> 30000,> 30,,,,
Cc1cn2c(=O)n(-c3ccc(O)cc3)nc2c(=O)[nH]1,5740,,229,> 30,,,,
COc1cccc(-c2cn3c(=O)n(-c4ccccc4)nc3c(N)n2)c1,44,6.8,42,> 30,,,,
O=c1[nH]c(-c2ccccc2)cn2c(=O)n(-c3ccccc3)nc12,> 30000,> 30000,96,> 30,,,,
COc1ccccc1-n1nc2c(=O)[nH]c(-c3ccccc3)cn2c1=O,2140,> 30000,5200,> 30,,,,
Nc1ccc(-n2nc3c(=O)[nH]c(-c4ccccc4)cn3c2=O)cc1,247,415,63,> 30,,,,
Cc1ccc(-c2cn3c(=O)n(-c4ccccc4)nc3c(=O)[nH]2)cc1,> 30000,> 30000,> 30000,> 30,,,,
Nc1ccc(-n2nc3c(N)nc(-c4ccccc4)cn3c2=O)cc1,8.9,3480,650,> 30,,,,
COc1ccc(-c2cn3c(=O)n(-c4ccccc4)nc3c(N)n2)cc1,> 30000,7.2,> 30000,> 30,180,Active,Non-Toxic,inactive
Nc1nc(-c2ccccc2)cn2c(=O)n(-c3ccc(O)cc3)nc12,18,138,429,> 30,,,,
Cc1cn2c(=O)n(-c3ccccc3)nc2c(=O)[nH]1,> 30000,> 30000,60,> 30,,,,
CCOc1ccc(-c2cn3c(=O)n(-c4ccccc4)nc3c(N)n2)cc1,> 30000,2.9,> 30000,> 30,98,,,
O=c1[nH]c(-c2ccccc2)cn2c(=O)n(-c3ccc(O)cc3)nc12,129,387,0.37,> 30,,,,
Nc1nc(-c2ccccc2)cn2c(=O)n(-c3ccccc3O)nc12,,47,1560,> 30,,,,
Nc1nc(-c2ccccc2)cn2c(=O)n(-c3ccc([N+](=O)[O-])cc3)nc12,8.1,402,> 30000,> 30,,,,
Nc1nc(-c2cccc(OCc3ccccc3)c2)cn2c(=O)n(-c3ccccc3)nc12,> 30000,> 30000,> 30000,> 30,,,,
COc1ccc(-n2nc3c(=O)[nH]c(-c4ccccc4)cn3c2=O)cc1,> 30000,> 30000,214,> 30,,,,
